According to ChEMBL document CHEMBL4184332, “Discovery of Novel Nonsteroidal Anti-Inflammatory Drugs and Carbonic Anhydrase Inhibitors Hybrids (NSAIDs-CAIs) for the Management of Rheumatoid Arthritis” (J Med Chem, 2018):
The source made the active and inactive calls.

Legend:
Rattus norvegicus [1] = species: Rattus norvegicus; assay: Change in pain threshold of contralateral paw of CFA-induced Sprague-Dawley rat rheumatoid arthritis model by paw pressure test; format: organism-based; settings: in vivo
In short: (§1)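 Rats: Sprague Dawley, 200-250 g, given 50 μl CFA intra-articularly into the tibiotarsal joint; controls got saline. On day 14, compounds in 1% CMC were given orally. An analgesimeter applied increasing pressure to the dorsal hind paw with a blunt conical probe until vocalization or withdrawal, read in grams, cut-off 120 g. Rats below 40 g or above 75 g before dosing were excluded. Values are mean (S.E.M.) of 8 rats from 2 experiments.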

Rattus norvegicus [2] = assay: Antiarthritic activity in CFA-induced Sprague-Dawley rat rheumatoid arthritis model assessed as tolerated weight on ipsilateral paw at 10 mg/kg, po measured at 15 mins by paw pressure test (reference value: 43.5 +/- 0.5 g); format: functional; in short: as §1
Rattus norvegicus [3] = assay: Antiarthritic activity in CFA-induced Sprague-Dawley rat rheumatoid arthritis model assessed as tolerated weight on ipsilateral paw at 1 mg/kg, po measured up to 30 mins by paw pressure test (reference value: 43.5 +/- 0.5 g); format: functional; in short: as §1
Carbonic anhydrase 9 = Carbonic anhydrase 9 (Homo sapiens, UniProt Q16790); assay: Inhibition of recombinant human carbonic anhydrase-9 catalytic domain incubated for 15 mins by stopped-flow CO2 hydrase assay
Rattus norvegicus [4] = assay: Antiarthritic activity in CFA-induced Sprague-Dawley rat rheumatoid arthritis model assessed as increase in tolerated weight on ipsilateral paw at 10 mg/kg, po measured up to 75 mins by paw pressure test; format: functional, organism-based; in short: as §1
Rattus norvegicus [5] = assay: Antiarthritic activity in CFA-induced Sprague-Dawley rat rheumatoid arthritis model assessed as difference between weight burden on contralateral and ipsilateral paw at 10 mg/kg, po measured at 15 to 30 mins by incapacitance test (reference value: 54.2 +/- 5.1 g); format: functional
Carbonic anhydrase 4 = Carbonic anhydrase 4 (Homo sapiens, UniProt P22748); assay: Inhibition of recombinant human carbonic anhydrase-4 incubated for 15 mins by stopped-flow CO2 hydrase assay
Carbonic anhydrase 12 = Carbonic anhydrase 12 (Homo sapiens, UniProt O43570); assay: Inhibition of recombinant human carbonic anhydrase-12 incubated for 15 mins by stopped-flow CO2 hydrase assay
Rattus norvegicus [6] = assay: Antiarthritic activity in po dosed CFA-induced Sprague-Dawley rat rheumatoid arthritis model assessed as decrease in difference between weight burden on contralateral and ipsilateral paw measured up to 60 mins by incapacitance test; format: functional, organism-based
Carbonic anhydrase 1 [7] = target: T1, Carbonic anhydrase 1 (Homo sapiens, UniProt P00915); assay: Inhibition of recombinant human carbonic anhydrase-1 incubated for 15 mins by stopped-flow CO2 hydrase assay
Target sequence in this assay (P00915 whole entry): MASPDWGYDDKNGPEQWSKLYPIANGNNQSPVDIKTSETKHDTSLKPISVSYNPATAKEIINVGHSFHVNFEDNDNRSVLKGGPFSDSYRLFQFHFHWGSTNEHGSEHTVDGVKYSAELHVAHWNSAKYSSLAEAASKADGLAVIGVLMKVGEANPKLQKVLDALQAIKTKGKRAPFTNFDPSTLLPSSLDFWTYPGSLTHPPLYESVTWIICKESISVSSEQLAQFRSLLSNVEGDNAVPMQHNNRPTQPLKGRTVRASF

Rattus norvegicus [8] = assay: Antiarthritic activity in CFA-induced Sprague-Dawley rat rheumatoid arthritis model assessed as decrease in difference between weight burden on contralateral and ipsilateral paw at 0.1 mg/kg, po measured up to 75 mins by incapacitance test; format: functional, organism-based
Rattus norvegicus [9] = assay: Antiarthritic activity in po dosed CFA-induced Sprague-Dawley rat rheumatoid arthritis model assessed as increase in tolerated weight on ipsilateral paw measured up to 60 mins by paw pressure test; format: functional, organism-based; in short: as §1
Rattus norvegicus [10] = assay: Antiarthritic activity in CFA-induced Sprague-Dawley rat rheumatoid arthritis model assessed as difference between weight burden on contralateral and ipsilateral paw at 1 mg/kg, po measured at 15 to 30 mins by incapacitance test (reference value: 54.2 +/- 5.1 g); format: functional
Carbonic anhydrase 2 [11] = target: T2, Carbonic anhydrase 2 (Homo sapiens, UniProt P00918); assay: Inhibition of recombinant human carbonic anhydrase-2 incubated for 15 mins by stopped-flow CO2 hydrase assay
Rattus norvegicus [12] = assay: Antiarthritic activity in CFA-induced Sprague-Dawley rat rheumatoid arthritis model assessed as tolerated weight on ipsilateral paw at 1 mg/kg, po measured at 15 mins by paw pressure test (reference value: 43.5 +/- 0.5 g); format: functional; in short: as §1
Rattus norvegicus [13] = assay: Antiarthritic activity in CFA-induced Sprague-Dawley rat rheumatoid arthritis model assessed as tolerated weight on ipsilateral paw at 10 mg/kg, po measured at 30 mins by paw pressure test (reference value: 43.5 +/- 0.5 g); format: functional; in short: as §1
Rattus norvegicus [14] = assay: Antiarthritic activity in CFA-induced Sprague-Dawley rat rheumatoid arthritis model assessed as increase in tolerated weight on ipsilateral paw at 6.2 mg/kg, po measured at 15 mins by paw pressure test; format: functional, organism-based; in short: as §1
Rattus norvegicus [15] = assay: Antiarthritic activity in CFA-induced Sprague-Dawley rat rheumatoid arthritis model assessed as decrease in difference between weight burden on contralateral and ipsilateral paw at 6.2 mg/kg, po measured up to 75 mins by incapacitance test; format: functional, organism-based
Rattus norvegicus [16] = assay: Antiarthritic activity in CFA-induced Sprague-Dawley rat rheumatoid arthritis model assessed as tolerated weight on ipsilateral paw at 1 mg/kg, po measured at 30 mins by paw pressure test (reference value: 43.5 +/- 0.5 g); format: functional; in short: as §1
Rattus norvegicus [17] = assay: Antiarthritic activity in CFA-induced Sprague-Dawley rat rheumatoid arthritis model assessed as difference between weight burden on contralateral and ipsilateral paw at 1 mg/kg, po measured at 30 mins by incapacitance test (reference value: 54.2 +/- 5.1 g); format: functional
Rattus norvegicus [18] = assay: Antiarthritic activity in CFA-induced Sprague-Dawley rat rheumatoid arthritis model assessed as difference between weight burden on contralateral and ipsilateral paw at 10 mg/kg, po measured at 30 mins by incapacitance test (reference value: 54.2 +/- 5.1 g); format: functional
Rattus norvegicus [19] = assay: Antiarthritic activity in CFA-induced Sprague-Dawley rat rheumatoid arthritis model assessed as difference between weight burden on contralateral and ipsilateral paw at 0.1 mg/kg, po measured at 15 to 30 mins by incapacitance test (reference value: 54.2 +/- 5.1 g); format: functional
Rattus norvegicus [20] = assay: Antiarthritic activity in CFA-induced Sprague-Dawley rat rheumatoid arthritis model assessed as tolerated weight on ipsilateral paw at 0.1 mg/kg, po measured at 15 mins by paw pressure test (reference value: 43.5 +/- 0.5 g); format: functional; in short: as §1
Rattus norvegicus [21] = assay: Antiarthritic activity in CFA-induced Sprague-Dawley rat rheumatoid arthritis model assessed as increase in tolerated weight on ipsilateral paw at 1 mg/kg, po measured at 60 mins by paw pressure test; format: functional, organism-based; in short: as §1
Rattus norvegicus [22] = assay: Antiarthritic activity in CFA-induced Sprague-Dawley rat rheumatoid arthritis model assessed as decrease in difference between weight burden on contralateral and ipsilateral paw at 0.1 mg/kg, po measured up to 45 mins by incapacitance test; format: functional, organism-based
Rattus norvegicus [23] = assay: Antiarthritic activity in CFA-induced Sprague-Dawley rat rheumatoid arthritis model assessed as increase in tolerated weight on ipsilateral paw at 0.1 mg/kg, po measured up to 45 mins by paw pressure test; format: functional, organism-based; in short: as §1
Rattus norvegicus [24] = assay: Antiarthritic activity in CFA-induced Sprague-Dawley rat rheumatoid arthritis model assessed as increase in tolerated weight on ipsilateral paw at 5.8 mg/kg, po measured at 15 mins by paw pressure test; format: functional, organism-based; in short: as §1
Rattus norvegicus [25] = assay: Antiarthritic activity in CFA-induced Sprague-Dawley rat rheumatoid arthritis model assessed as decrease in difference between weight burden on contralateral and ipsilateral paw at 5.8 mg/kg, po measured up to 75 mins by incapacitance test; format: functional, organism-based
Rattus norvegicus [26] = assay: Antiarthritic activity in CFA-induced Sprague-Dawley rat rheumatoid arthritis model assessed as decrease in difference between weight burden on contralateral and ipsilateral paw at 10 mg/kg, po measured up to 60 mins by incapacitance test; format: functional, organism-based
Carbonic anhydrase 1 [27] = target: T1, Carbonic anhydrase 1; assay: Potency index, ratio of acetazolamide Ki to test compound Ki for recombinant human carbonic anhydrase-1
In short: (§2)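 Recombinant human CA, made in house, in a stopped-flow CO₂ hydration assay. Conditions: 20 mM Hepes pH 7.5, 20 mM Na₂SO₄, 0.2 mM phenol red read at 557 nm, CO₂ 1.7-17 mM. Enzyme and inhibitor were preincubated 15 min at room temperature. Initial rates were corrected for the uncatalyzed rate. Ki came from nonlinear least squares, mean of three measurements. The ratio uses the acetazolamide Ki.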
Target sequence in this assay (P00915 2-261 limits assumed): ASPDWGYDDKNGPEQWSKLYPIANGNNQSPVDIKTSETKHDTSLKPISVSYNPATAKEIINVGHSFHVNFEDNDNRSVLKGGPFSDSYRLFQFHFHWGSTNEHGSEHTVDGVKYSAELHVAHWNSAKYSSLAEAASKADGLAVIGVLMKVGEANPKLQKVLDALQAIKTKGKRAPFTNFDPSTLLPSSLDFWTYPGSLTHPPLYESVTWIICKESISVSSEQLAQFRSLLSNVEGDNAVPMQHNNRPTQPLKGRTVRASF

Rattus norvegicus [28] = assay: Antiarthritic activity in CFA-induced Sprague-Dawley rat rheumatoid arthritis model assessed as increase in tolerated weight on ipsilateral paw at 10 mg/kg, po measured at 15 mins by paw pressure test; format: functional, organism-based; in short: as §1
Rattus norvegicus [29] = assay: Antiarthritic activity in CFA-induced Sprague-Dawley rat rheumatoid arthritis model assessed as tolerated weight on ipsilateral paw at 0.1 mg/kg, po measured up to 30 mins by paw pressure test (reference value: 43.5 +/- 0.5 g); format: functional; in short: as §1
Rattus norvegicus [30] = assay: Antiarthritic activity in CFA-induced Sprague-Dawley rat rheumatoid arthritis model assessed as increase in tolerated weight on ipsilateral paw at 1 mg/kg, po measured up to 60 mins by paw pressure test; format: functional, organism-based; in short: as §1
Rattus norvegicus [31] = assay: Antiarthritic activity in CFA-induced Sprague-Dawley rat rheumatoid arthritis model assessed as tolerated weight on ipsilateral paw at 10 mg/kg, po measured up to 30 mins by paw pressure test (reference value: 43.5 +/- 0.5 g); format: functional; in short: as §1
Rattus norvegicus [32] = assay: Antiarthritic activity in CFA-induced Sprague-Dawley rat rheumatoid arthritis model assessed as decrease in difference between weight burden on contralateral and ipsilateral paw at 10 mg/kg, po measured up to 75 mins by incapacitance test; format: functional, organism-based
Carbonic anhydrase 2 [33] = target: T2, Carbonic anhydrase 2; assay: Potency index, ratio of acetazolamide Ki to test compound Ki for recombinant human carbonic anhydrase-2; in short: as §2

Carbonic anhydrase 4, sequence (P22748 whole entry): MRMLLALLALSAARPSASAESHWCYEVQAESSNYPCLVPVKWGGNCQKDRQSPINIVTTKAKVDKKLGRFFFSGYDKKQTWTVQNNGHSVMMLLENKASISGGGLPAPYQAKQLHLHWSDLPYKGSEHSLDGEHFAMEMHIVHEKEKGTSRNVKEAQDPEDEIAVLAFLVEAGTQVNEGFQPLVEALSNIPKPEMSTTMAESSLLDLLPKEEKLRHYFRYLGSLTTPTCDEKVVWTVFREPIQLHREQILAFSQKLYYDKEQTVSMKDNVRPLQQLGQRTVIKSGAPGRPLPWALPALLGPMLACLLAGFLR
Carbonic anhydrase 12, sequence (O43570 whole entry): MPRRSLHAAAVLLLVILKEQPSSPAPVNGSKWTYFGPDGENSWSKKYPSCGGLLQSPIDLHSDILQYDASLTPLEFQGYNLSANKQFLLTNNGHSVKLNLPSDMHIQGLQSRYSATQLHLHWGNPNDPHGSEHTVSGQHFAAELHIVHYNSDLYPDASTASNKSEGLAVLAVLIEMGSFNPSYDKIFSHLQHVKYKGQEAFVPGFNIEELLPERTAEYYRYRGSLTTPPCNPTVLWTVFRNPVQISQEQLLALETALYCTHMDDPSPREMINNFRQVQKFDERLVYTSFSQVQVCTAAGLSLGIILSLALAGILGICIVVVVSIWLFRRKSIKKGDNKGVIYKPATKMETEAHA

SMILES: CC1=C(CC(=O)NCCc2ccc(S(N)(=O)=O)cc2)c2cc(F)ccc2/C1=C/c1ccc([S+](C)[O-])cc1 (configuration not stated)
- Activity (Rattus norvegicus [1]): Non-Toxic
- Activity (Rattus norvegicus [2]): 62.5 g
- Activity (Rattus norvegicus [3]): 55 g
- Ki (Carbonic anhydrase 9): 62.5 nM
- Activity (Rattus norvegicus [4]): Active
- Activity (Rattus norvegicus [5]): 8.6 g
- Ki (Carbonic anhydrase 4): 6860 nM
- Ki (Carbonic anhydrase 12): 94.4 nM
- Activity (Rattus norvegicus [6]): Dose-dependent effect
- Ki (Carbonic anhydrase 1 [7]): 64.9 nM
- Activity (Rattus norvegicus [8]): inactive
- Activity (Rattus norvegicus [9]): Dose-dependent effect
- Activity (Rattus norvegicus [10]): 22.3 g
- Ki (Carbonic anhydrase 2 [11]): 27.3 nM
- Activity (Rattus norvegicus [12]): 55 g
- Activity (Rattus norvegicus [13]): 64.2 g

SMILES: O=C(O)Cc1ccccc1Nc1c(Cl)cccc1Cl
- Activity (Rattus norvegicus [14]): Active
- Activity (Rattus norvegicus [15]): Active

SMILES: NS(=O)(=O)c1ccc(CCNC(=O)Cc2ccccc2Nc2c(Cl)cccc2Cl)cc1
- Activity (Rattus norvegicus [1]): Non-Toxic
- Activity (Rattus norvegicus [16]): 56.7 g
- Activity (Rattus norvegicus [17]): 20.6 g
- Activity (Rattus norvegicus [18]): 14.7 g
- Activity (Rattus norvegicus [19]): 39 g
- Ki (Carbonic anhydrase 9): 43.3 nM
- Activity (Rattus norvegicus [4]): Active
- Ki (Carbonic anhydrase 4): 8650 nM
- Ki (Carbonic anhydrase 12): 90.2 nM
- Activity (Rattus norvegicus [20]): 52.5 g
- Ki (Carbonic anhydrase 1 [7]): 68.4 nM
- Activity (Rattus norvegicus [21]): inactive
- Ki (Carbonic anhydrase 2 [11]): 43.7 nM
- Activity (Rattus norvegicus [22]): Active
- Activity (Rattus norvegicus [13]): 66.3 g
- Activity (Rattus norvegicus [23]): Active

SMILES: CC(C(=O)O)c1cccc(C(=O)c2ccccc2)c1 (configuration not stated)
- Activity (Rattus norvegicus [24]): Active
- Activity (Rattus norvegicus [25]): Active

SMILES: COc1ccc2cc(C(C)C(=O)NCCc3ccc(S(N)(=O)=O)cc3)ccc2c1 (racemic)
- Activity (Rattus norvegicus [1]): Non-Toxic
- Activity (Rattus norvegicus [26]): Active
- Activity (Rattus norvegicus [17]): 34.3 g
- Activity (Rattus norvegicus [18]): 29.3 g
- Ki (Carbonic anhydrase 9): 12.9 nM
- Ki (Carbonic anhydrase 4): 6030 nM
- Ki (Carbonic anhydrase 12): 91.9 nM
- Ki (Carbonic anhydrase 1 [7]): 19.1 nM
- Activity (Rattus norvegicus [9]): Dose-dependent effect
- Ki (Carbonic anhydrase 2 [11]): 5.2 nM

SMILES: CC(C(=O)NCCOc1ccc(S(N)(=O)=O)cc1)c1cccc(C(=O)c2ccccc2)c1 (racemic)
- Ki (Carbonic anhydrase 9): 76.5 nM
- Ki (Carbonic anhydrase 4): 77.7 nM
- Ki (Carbonic anhydrase 12): 8.6 nM
- Ki (Carbonic anhydrase 1 [7]): 21.3 nM
- Ratio Ki (Carbonic anhydrase 1 [27]): 10
- Ki (Carbonic anhydrase 2 [11]): 6.7 nM

SMILES: CC(C(=O)NCCc1ccc(S(N)(=O)=O)cc1)c1cccc(C(=O)c2ccccc2)c1 (racemic)
- Activity (Rattus norvegicus [1]): Non-Toxic
- Activity (Rattus norvegicus [16]): 53.3 g
- Activity (Rattus norvegicus [17]): 36.8 g
- Activity (Rattus norvegicus [28]): Active
- Activity (Rattus norvegicus [18]): 28.6 g
- Ki (Carbonic anhydrase 9): 39.3 nM
- Activity (Rattus norvegicus [4]): Active
- Ki (Carbonic anhydrase 4): 3010 nM
- Activity (Rattus norvegicus [29]): 50 g
- Ki (Carbonic anhydrase 12): 54 nM
- Activity (Rattus norvegicus [20]): 50 g
- Activity (Rattus norvegicus [6]): Dose-dependent effect
- Activity (Rattus norvegicus [30]): Active
- Activity (Rattus norvegicus [31]): 56.7 g
- Ki (Carbonic anhydrase 1 [7]): 8.1 nM
- Activity (Rattus norvegicus [32]): Active
- Ratio Ki (Carbonic anhydrase 2 [33]): 1.86
- Ki (Carbonic anhydrase 2 [11]): 6.5 nM
- Activity (Rattus norvegicus [12]): 51.7 g
- Activity (Rattus norvegicus [23]): Active
